Published values pooled from the literature.
Lines come from different studies, so protocols differ.
EGFR: Epidermal growth factor receptor (EGFR, Homo sapiens, UniProt P00533)

| Compound | target | effect on | mode | technique | endpoint | result |
| --- | --- | --- | --- | --- | --- | --- |
| CCN(CC)C/C=N/NC(=O)Nc1cc2c(Nc3ccc(F)c(Cl)c3)ncnc2cc1O[C@H]1CCOC1 | EGFR | enzyme activity | inhibitor |  | IC50 | 0.4 nM |
| COc1cc2ncc(-c3ccccc3)nc2cc1OC | EGFR | binding |  |  | Kd | > 10000 nM |
| CC#CC(=O)N1CC[C@@H](n2cc(-c3ccc(Oc4c(F)cccc4F)cc3)c3c(N)n[nH]c(=O)c32)C1 | EGFR | binding |  | competition with immobilised ligand | Kd | 270 nM |
| COc1cc2ncnc(Nc3ccc(O)cc3)c2cc1OC | EGFR | binding |  |  | Kd | 26 nM |
| C=C(Cl)C(=O)Nc1cc(Nc2nc(N3CCc4sccc4C3)c3sccc3n2)c(OC)cc1N(C)CCN(C)C | EGFR | enzyme activity | inhibitor | ELISA | IC50 | 996 nM |
| C=CC(=O)Nc1cc(Nc2nccc(-c3cn(C4CC4)c4ccccc34)n2)c(OC)cc1N(C)CCN(C)C | Epidermal growth factor receptor (EGFR, Homo sapiens, UniProt P00533, G719S) | enzyme activity | inhibitor | TR-FRET | IC50 | 82.8 nM |
| C=C(Cl)C(=O)Nc1cc(Nc2nc(Nc3cnn(C)c3)c3sccc3n2)c(OC)cc1N(C)CCN(C)C | Epidermal growth factor receptor (EGFR, Homo sapiens, UniProt P00533, C797S/L858R/T790M) | enzyme activity | inhibitor | ELISA | IC50 | > 1000 nM |
| O=C(N/N=C/c1cccn1CCCN1CCCCC1)Nc1cc2c(Nc3ccc(F)c(Cl)c3)ncnc2cc1O[C@H]1CCOC1 | EGFR | enzyme activity | inhibitor |  | IC50 | 0.8 nM |
